Results reported in ChEMBL document CHEMBL1139894, “Withanolides with phytotoxic activity from Jaborosa caulescens var. caulescens and J. caulescens var. bipinnatifida 1” (2007).

Tests used:
Assay type in all cases: functional
Avena sativa [1] = test: Phytotoxic activity against Avena sativa assessed as radicle length elongation at 150 ppm
Procedure, shortened: (§1)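 Radicle length of treated seedlings was compared with untreated controls and reported as the percentage difference from the control, which is set to zero. Negative values mean inhibition and positive values mean stimulation. Germination and root length were also compared between treated and control seeds using Student's t-test (p < 0.05).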

Avena sativa [2] = test: Phytotoxic activity against Avena sativa assessed as radicle length elongation at 400 ppm; procedure, shortened: as §1
Lactuca sativa [3] = test: Phytotoxic activity against Latuca sativa assessed as radicle length elongation at 150 ppm; procedure, shortened: as §1
Avena sativa [4] = test: Phytotoxic activity against Avena sativa assessed as radicle length elongation at 15 ppm; procedure, shortened: as §1
Lactuca sativa [5] = test: Phytotoxic activity against Latuca sativa assessed as radicle length elongation at 400 ppm; procedure, shortened: as §1
Lactuca sativa [6] = test: Phytotoxic activity against Latuca sativa assessed as radicle length elongation at 15 ppm; procedure, shortened: as §1

Compound | Activity (Avena sativa [1]) | Activity (Avena sativa [2]) | Activity (Lactuca sativa [3]) | Activity (Avena sativa [4]) | Activity (Lactuca sativa [5]) | Activity (Lactuca sativa [6])
CCO[C@@]12C[C@H]3[C@@H](C[C@@H](O)[C@@]4(Cl)CC=CC(=O)[C@]34C)[C@@H]3CC[C@@](O)([C@H](C)[C@@H]([C@@H]4OC(=O)C(C)=C4C)O1)[C@]32C [12-O-ETHYLJABOROSALACTONE 42] | -11.2% | -32.2% | -25.7% | 3.5% | -65.1% | 2.7%
CO[C@@]12C[C@H]3[C@@H](C[C@H]4O[C@]45CC=CC(=O)[C@]35C)[C@@H]3CC[C@@](O)([C@@H]([C@H]4CC(C)=C(C)C(=O)O4)CO1)[C@]32C [12-O-METHYLJABOROSALACTONE 38] | 1.5% | -24.5% | -22.7% | 15.3% | -74.7% | -8.7%
CC1=C(C)C(=O)O[C@@H]([C@H]2CO[C@@]3(O)C[C@H]4[C@@H](C[C@H]5O[C@]56CC=CC(=O)[C@]46C)[C@@H]4CC[C@]2(O)[C@]43C)C1 [JABOROSALACTONE] | 2.4% | -36.5% | -46.2% | -13.9% | -58.6% | -1.6%
CC1=C(C)[C@H]([C@H]2O[C@@]3(O)C[C@H]4[C@@H](C[C@@H](O)[C@@]5(O)CC=CC(=O)[C@]45C)[C@@H]4CC[C@@](O)([C@@H]2C)[C@]43C)OC1=O [JABOROTETROL] | 2.7% | -5.9% | -5.5% | -10.2% | -4% | -3.9%
CC1=C(C)[C@H]([C@H]2O[C@@]3(O)C[C@H]4[C@@H](C[C@H]5O[C@]56CC=CC(=O)[C@]46C)[C@@H]4CC[C@@](O)([C@@H]2C)[C@]43C)OC1=O [TRECHONOLIDE A] | -11.7% | 4% | -8.4% | 2.5% | 2.5% | 3.7%
